Article PMC7701984 (Journal of medicinal chemistry, 2019)
pKd: −log10 of the molar value. Marks after values point to notes of the source that are not given here.

Columns and labels:
Vγ9Vδ2 T cells [1] = assay: Vγ9Vδ2 T cell proliferation assay; type: cell-based, human; details: for T cell expansion above non-stimulated baseline: positive controls at 0.1 μM; for signs of Vγ9Vδ2 T cell stimulation: proliferation assay, Supplemental Figure S1C–D
[2] = test system: peripheral blood mononuclear cells (PBMCs); assay: Ligand uptake: disappearance of prodrug from media incubated with PBMCs; type: in vitro ADME; details: 10 μM with PBMCs, 24 hours, 37 °C
Method in brief: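 PBMCs at 1,000,000 cells/mL in T cell media were incubated at 37 °C with test prodrug at 10 μM final, or with media alone. Samples were taken at 0, 6, 24 and 48 h and spun. The supernatant was mixed with acetonitrile, re-spun and stored at −20 °C. UPLC-MS used a C18 column with a 25–80% acetonitrile gradient over 8 min. The integrated molecular-ion signal was expressed relative to t = 0.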

[3] = test system: Human PBMCs containing naïve Vγ9Vδ2 T cells; assay: IFN-γ production of PBMCs by ELISA; type: cell-based; details: for EC50: Homo sapiens, PBMC, 48 h, read-out: IFN-γ EC50 (μM) with 95% CI
BTN3A1 BFI(R442A) = BTN3A1 BFI(R442A) (Homo sapiens, UniProt O00481, R442A); assay: GDP-BODIPY fluorescence polarization competitive binding assay, BFI; details: n ≥ 3
Chain of BTN3A1 BFI(R442A) (O00481 272-513 R442A limits assumed): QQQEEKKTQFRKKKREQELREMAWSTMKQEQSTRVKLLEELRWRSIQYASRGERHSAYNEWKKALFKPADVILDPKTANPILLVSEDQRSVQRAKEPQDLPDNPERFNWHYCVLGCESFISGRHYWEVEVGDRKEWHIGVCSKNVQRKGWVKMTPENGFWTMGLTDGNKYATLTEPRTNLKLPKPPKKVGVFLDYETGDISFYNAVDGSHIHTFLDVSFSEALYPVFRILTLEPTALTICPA

BTN3A1 BFI(R448A) = BTN3A1 BFI(R448A) (Homo sapiens, UniProt O00481, R448A); assay: as above; details: n ≥ 3
Chain of BTN3A1 BFI(R448A) (O00481 272-513 R448A limits assumed): as the sequence (O00481 272-513 R442A limits assumed) above, with A171R, R177A counted along it

BTN3A1 BFI(R499A) = BTN3A1 BFI(R499A) (Homo sapiens, UniProt O00481, R499A); assay: as above; details: n ≥ 3
Chain of BTN3A1 BFI(R499A) (O00481 272-513 R499A limits assumed): as the sequence (O00481 272-513 R442A limits assumed) above, with A171R, R228A counted along it

BTN3A1 BFI(M424A) = BTN3A1 BFI(M424A) (Homo sapiens, UniProt O00481, M424A); assay: as above; details: n ≥ 3, ambiguous, approximate slope estimated by GraphPad
Chain of BTN3A1 BFI(M424A) (O00481 272-513 M424A limits assumed): as the sequence (O00481 272-513 R442A limits assumed) above, with M153A, A171R counted along it

wt-BFI domain of BTN3A1 = wt-BFI domain of BTN3A1 (Homo sapiens, UniProt O00481); assay: GDP-BODIPY fluorescence polarization competitive binding assay, wt-BFI; details: n ≥ 3
Chain of wt-BFI domain of BTN3A1 (O00481 272-513 limits assumed): as the sequence (O00481 272-513 R442A limits assumed) above, with A171R counted along it

BFI = details: read-out: ITC Kd for BFI; previous ITC experiments; cited from earlier work
BTN3A1 BFI(W421A) = BTN3A1 BFI(W421A) (Homo sapiens, UniProt O00481, W421A); assay: GDP-BODIPY fluorescence polarization competitive binding assay, BFI; details: n ≥ 3
Chain of BTN3A1 BFI(W421A) (O00481 272-513 W421A limits assumed): as the sequence (O00481 272-513 R442A limits assumed) above, with W150A, A171R counted along it

Vγ9Vδ2 T cells [4] = details: read-out: Proliferation EC50 (μM) with 95% CI; footnote a; ref Hsiao 2014; cited from earlier work
BTN3A1 = details: previously reported ITC experiments; no reference given; cited from earlier work
[5] = dose-response, 48 hours, concentration not given

## C/C(=C\CCCCP(=O)(OCOC(=O)C(C)(C)C)OCOC(=O)C(C)(C)C)CO [Compound 11, (E)-(((7-hydroxy-6-methylhept-5-en-1-yl)phosphoryl)bis(oxy))bis(methylene) bis(2,2-dimethylpropanoate)]
Vγ9Vδ2 T cells [1]; concentrations up to 100 μM
  stimulation of T cell proliferation: neither prodrug 11 nor salt 10 (Supplemental Figure S1B) stimulated T cell proliferation
[2]
  parent ion detected in media relative to t = 0: less than 1%
[3]; concentrations up to 100 μM, 48 hours
  stimulation of IFN-γ production: did not stimulate

## C/C(=C\CCP(=O)(O)CP(=O)(O)O)CO [Compound 7]
[3]; 100 μM, 48 hours
  stimulation of IFN-γ production at 100 μM: did stimulate IFN-γ production
[3]
  EC50: > 100 µM

## C/C(=C\COP(=O)(O)OP(=O)(O)O)CO [Compound 1, (E)-4-hydroxy-3-methyl-but-2-enyl diphosphate]
Vγ9Vδ2 T cells [1]
  T cell expansion above non-stimulated baseline: significantly expanded T cells
BTN3A1 BFI(R442A)
  Probe displacement (mP) range with 95% CI: 19.4 (13 – 26) mP
BTN3A1 BFI(R448A)
  Probe displacement (mP) range with 95% CI: 26.2 (12 – 40) mP
BTN3A1 BFI(R499A)
  Probe displacement (mP) range with 95% CI: 55.0 (21 – 78) ^* mP
BTN3A1 BFI(M424A)
  Probe displacement (mP) range with 95% CI: 59.1^a (38 – 81) ^* mP
wt-BFI domain of BTN3A1
  Probe displacement (mP) range with 95% CI: 30.6 (25 – 36) mP
BFI
  pKd: 5.63
BTN3A1 BFI(W421A)
  Probe displacement (mP) range with 95% CI: 56.7 (40 – 73) ^* mP

## C/C(=C\CCP(=O)(CP(=O)(OCOC(=O)C(C)(C)C)OCOC(=O)C(C)(C)C)OCOC(=O)C(C)(C)C)CO (centres unmarked) [Compound 8]
[3]
  IFN-γ potency of prodrug 8 relative to its salt 7: 100 times
  EC50: > 1 µM

## COP(=O)(CCCC/C=C(\C)CO)OC [Compound 15, Dimethyl (E)-(7-hydroxy-6-methylhept-5-en-1-yl) phosphonate]
Vγ9Vδ2 T cells [1]
  signs of Vγ9Vδ2 T cell stimulation: neither intermediate 14 nor 15 displayed signs of Vγ9Vδ2 T cell stimulation

## O=P([O-])([O-])OP(=O)([O-])[O-].[Na+].[Na+].[Na+].[Na+] [NaPP, sodium diphosphate]
[3]; [5]
  stimulation of IFN-γ production: Neither zoledronate (4) nor sodium diphosphate stimulated IFN-γ production

## C/C(=C\CCP(=O)(OCOC(=O)C(C)(C)C)OCOC(=O)C(C)(C)C)CO [Compound 6]
Vγ9Vδ2 T cells [1]
  T cell expansion above non-stimulated baseline: significantly expanded T cells
[2]
  parent ion detected in media relative to t = 0: less than 1%

## O=P(O)(O)C(O)(Cn1ccnc1)P(=O)(O)O [Compound 4, zoledronate]
[3]; [5]
  stimulation of IFN-γ production: Neither zoledronate (4) nor sodium diphosphate stimulated IFN-γ production

## CC(C)=CCCCCP(=O)(OCOC(=O)C(C)(C)C)OCOC(=O)C(C)(C)C [Compound 14, (((6-Methylhept-5-en-1-yl)phosphoryl)bis(oxy))bis(methylene) bis(2,2-dimethylpropanoate)]
Vγ9Vδ2 T cells [1]
  signs of Vγ9Vδ2 T cell stimulation: neither intermediate 14 nor 15 displayed signs of Vγ9Vδ2 T cell stimulation

## C/C(=C\CCP(=O)(O)O)CO [Compound 5]
Vγ9Vδ2 T cells [4]
  EC50: 4 µM
BTN3A1
  ITC dissociation constant (Kd): not calculable
